Test results taken from ChEMBL document CHEMBL1137710, “Synthesis and in vitro antitumor activity of new quinoxaline derivatives” (2009).

Experiments:
Format in all cases: functional
HL-60(TB) = assay: Growth inhibition of human HL-60(TB) cells after 48 hrs by sulforhodamine B assay; settings: HL-60, 48 h
Procedure, shortened: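 Tested only on compounds active in a three-line prescreen, in the NCI 60-human-tumour-cell-line panel over a 5-log dose range. Values come from dose–response curves as log10 molar GI50, the concentration inhibiting 50% net cell growth. Log10 TGI (total growth inhibition) and log10 LC50 (50% net cell death) were derived too. Mean graph midpoints include insensitive lines at the highest concentration tested.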

K562 = assay: Growth inhibition of human K562 cells after 48 hrs by sulforhodamine B assay; settings: K562, 48 h
Procedure, shortened: (§1)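 NCI 60-human-tumor-cell-line panel, with compounds tested over a 5-log dose range. Values are taken from dose-response curves as log10 molar concentrations: GI50 is 50% net growth inhibition, TGI is total growth inhibition, and LC50 is 50% net cell death.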

[1] = Growth inhibition of human […] cells after 48 hrs by sulforhodamine B assay; procedure, shortened: as §1
A549 = assay: Growth inhibition of human A549 cells after 48 hrs by sulforhodamine B assay; settings: A549, 48 h; procedure, shortened: as §1
HOP-62 = assay: Growth inhibition of human HOP62 cells after 48 hrs by sulforhodamine B assay; settings: HOP-62, 48 h; procedure, shortened: as §1
NCI-H23 = assay: Growth inhibition of human NCI-H23 cells after 48 hrs by sulforhodamine B assay; settings: NCI-H23, 48 h; procedure, shortened: as §1
NCI-H322M = assay: Growth inhibition of human NCI-H322M cells after 48 hrs by sulforhodamine B assay; procedure, shortened: as §1
NCI-H522 = assay: Growth inhibition of human NCI-H522 cells after 48 hrs by sulforhodamine B assay; settings: NCI-H522, 48 h; procedure, shortened: as §1
COLO 205 = assay: Growth inhibition of human COLO205 cells after 48 hrs by sulforhodamine B assay; settings: COLO 205, 48 h; procedure, shortened: as §1
HCT-116 = assay: Growth inhibition of human HCT116 cells after 48 hrs by sulforhodamine B assay; settings: HCT-116, 48 h; procedure, shortened: as §1
SW-620 = assay: Growth inhibition of human SW620 cells after 48 hrs by sulforhodamine B assay; settings: SW-620, 48 h
Procedure, shortened: (§2)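 Run in the NCI 60-human-tumour-cell-line panel, tested over a 5-log dose range. Dose–response curves gave three values per cell line, each as a log10 molar concentration: GI50 (50% inhibition of net cell growth), TGI (total inhibition of net growth) and LC50 (50% net cell death). The mean graph midpoint is the arithmetic mean over all lines, with insensitive lines entered at the highest concentration tested.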

SF-295 = assay: Growth inhibition of human SF295 cells after 48 hrs by sulforhodamine B assay; settings: SF-295, 48 h; procedure, shortened: as §1
SNB-19 = assay: Growth inhibition of human SNB19 cells after 48 hrs by sulforhodamine B assay; settings: SNB-19, 48 h; procedure, shortened: as §2
U-251 = assay: Growth inhibition of human U251 cells after 48 hrs by sulforhodamine B assay; settings: U-251, 48 h; procedure, shortened: as §2
M14 = assay: Growth inhibition of human M14 cells after 48 hrs by sulforhodamine B assay; settings: M14, 48 h; procedure, shortened: as §1
UACC-257 = assay: Growth inhibition of human UACC257 cells after 48 hrs by sulforhodamine B assay; settings: UACC-257, 48 h; procedure, shortened: as §2
OVCAR-3 = assay: Growth inhibition of human OVCAR-3 cells after 48 hrs by sulforhodamine B assay; settings: OVCAR-3, 48 h; procedure, shortened: as §1
OVCAR-5 = assay: Growth inhibition of human OVCAR5 cells after 48 hrs by sulforhodamine B assay; settings: OVCAR-5, 48 h; procedure, shortened: as §1
OVCAR-8 = assay: Growth inhibition of human OVCAR8 cells after 48 hrs by sulforhodamine B assay; settings: OVCAR-8, 48 h; procedure, shortened: as §1
SK-OV-3 = assay: Growth inhibition of human SKOV3 cells after 48 hrs by sulforhodamine B assay; settings: SK-OV-3, 48 h; procedure, shortened: as §1
786-0 = assay: Growth inhibition of human 786-0 cells after 48 hrs by sulforhodamine B assay; settings: 786-0, 48 h; procedure, shortened: as §1
CAKI-1 = assay: Growth inhibition of human Caki1 cells after 48 hrs by sulforhodamine B assay; settings: CAKI-1, 48 h; procedure, shortened: as §1
TK-10 = assay: Growth inhibition of human TK10 cells after 48 hrs by sulforhodamine B assay; settings: TK-10, 48 h; procedure, shortened: as §2
UO-31 = assay: Growth inhibition of human UO31 cells after 48 hrs by sulforhodamine B assay; settings: UO-31, 48 h; procedure, shortened: as §2
NCI/ADR-RES = assay: Growth inhibition of human NCI/ADR-RES cells after 48 hrs by sulforhodamine B assay; procedure, shortened: as §1
MDA-MB-231 = assay: Growth inhibition of human MDA-MB-231 cells after 48 hrs by sulforhodamine B assay; settings: MDA-MB-231, 48 h; procedure, shortened: as §1
MDA-MB-435 = assay: Growth inhibition of human MDA-MB-435 cells after 48 hrs by sulforhodamine B assay; settings: MDA-MB-435, 48 h; procedure, shortened: as §1
[2] = read-out: pLC50 (the source's name) (converted)

With `COc1cc(CNc2nc3cc(N)cc(N)c3nc2-c2ccccc2)cc(OC)c1OC` the GI50 (HL-60(TB)) was 1.26 µM, the LC50 (HL-60(TB)) was > 50.1 µM and the TGI (HL-60(TB); read-out: pTGI (converted)) was > 50.1 µM. The GI50 (K562) was 1.78 µM, the LC50 (K562) was > 50.1 µM and the TGI (K562; read-out: pTGI (converted)) was > 50.1 µM. For the same compound, the GI50 [1] was 0.692 µM, the LC50 [1] was > 50.1 µM and the TGI ([1]; read-out: pTGI (converted)) was 3.02 µM. For the same compound, the GI50 (A549) was 4.27 µM, the LC50 (A549) was > 50.1 µM and the TGI (A549; read-out: pTGI (converted)) was 33.1 µM. For the same compound, the GI50 (HOP-62) was 17 µM, the LC50 (HOP-62) was > 50.1 µM and the TGI (HOP-62; read-out: pTGI (converted)) was > 50.1 µM. It also gave a GI50 (NCI-H23) of 8.71 µM, an LC50 (50% net cell kill concentration) (NCI-H23) of 33.9 µM and a TGI (NCI-H23; read-out: pTGI (converted)) of 17 µM. The GI50 (NCI-H322M) was 3.02 µM, the LC50 (NCI-H322M) was > 50.1 µM and the TGI (NCI-H322M; read-out: pTGI (converted)) was 15.8 µM. The GI50 (NCI-H522) was > 50.1 µM, the LC50 (NCI-H522) was > 50.1 µM and the TGI (NCI-H522; read-out: pTGI (converted)) was > 50.1 µM. The GI50 (COLO 205) was 3.8 µM, the LC50 (50% net cell kill) (COLO 205) was > 50.1 µM and the TGI (COLO 205; read-out: pTGI (converted)) was > 50.1 µM. The GI50 (HCT-116) was 9.77 µM, the LC50 (concentration causing 50% net cell death) (HCT-116) was 37.2 µM and the TGI (HCT-116; read-out: pTGI (converted)) was 19.1 µM. For the same compound, the GI50 (SW-620) was 1.55 µM, the CC50 (SW-620; [2]) was > 50.1 µM and the TGI (SW-620; read-out: pTGI (converted)) was 4.47 µM. For the same compound, the GI50 (SF-295) was 1.66 µM, the LC50 (50% net cell kill) (SF-295) was 37.2 µM and the TGI (SF-295; read-out: pTGI (converted)) was 5.62 µM. The GI50 (SNB-19) was 7.24 µM, the LC50 (SNB-19) was > 50.1 µM and the TGI (SNB-19; read-out: pTGI (converted)) was 20.9 µM. It also gave a GI50 (U-251) of 1.74 µM, an LC50 (50% net cell kill) (U-251) of 30.2 µM and a TGI (U-251; read-out: pTGI (converted)) of 6.31 µM. It also gave a GI50 (M14) of 9.55 µM, a CC50 (M14; [2]) of 34.7 µM and a TGI (M14; read-out: pTGI (converted)) of 18.2 µM. For the same compound, the GI50 (UACC-257) was 3.47 µM, the CC50 (UACC-257; [2]) was 27.5 µM and the TGI (UACC-257; read-out: pTGI (converted)) was 10.7 µM. The GI50 (OVCAR-3) was 1.15 µM, the CC50 (OVCAR-3; [2]) was 18.2 µM and the TGI (OVCAR-3; read-out: pTGI (converted)) was 3.39 µM. The GI50 (OVCAR-5) was 21.4 µM, the CC50 (OVCAR-5; [2]) was > 50.1 µM and the TGI (OVCAR-5; read-out: pTGI (converted)) was > 50.1 µM. The GI50 (OVCAR-8) was 6.92 µM, the CC50 (OVCAR-8; [2]) was 31.6 µM and the TGI (OVCAR-8; read-out: pTGI (converted)) was 14.8 µM. The GI50 (SK-OV-3) was 5.37 µM, the CC50 (SK-OV-3; [2]) was 36.3 µM and the TGI (SK-OV-3; read-out: pTGI (converted)) was 13.8 µM. The GI50 (786-0) was 15.5 µM, the CC50 (786-0; [2]) was > 50.1 µM and the TGI (786-0; read-out: pTGI (converted)) was > 50.1 µM. The GI50 (CAKI-1) was 1.91 µM, the CC50 (CAKI-1; [2]) was 31.6 µM and the TGI (CAKI-1; read-out: pTGI (converted)) was 8.71 µM. For the same compound, the GI50 (TK-10) was 6.31 µM, the CC50 (TK-10; [2]) was > 50.1 µM and the TGI (TK-10; read-out: pTGI (converted)) was 17.8 µM. For the same compound, the GI50 (UO-31) was 11.2 µM, the CC50 (UO-31; [2]) was > 50.1 µM and the TGI (UO-31; read-out: pTGI (converted)) was > 50.1 µM. For the same compound, the GI50 (NCI/ADR-RES) was 10.2 µM, the CC50 (NCI/ADR-RES; [2]) was 46.8 µM and the TGI (NCI/ADR-RES; read-out: pTGI (converted)) was 21.9 µM. It also gave a GI50 (MDA-MB-231) of 7.24 µM, a CC50 (MDA-MB-231; [2]) of 31.6 µM and a TGI (MDA-MB-231; read-out: pTGI (converted)) of 15.1 µM. It also gave a GI50 (MDA-MB-435) of 0.229 µM, a CC50 (MDA-MB-435; [2]) of 2.88 µM and a TGI (MDA-MB-435; read-out: pTGI (converted)) of 0.912 µM.
